HIV Env fusion: blocks HIV Env-driven cell-cell fusion. HeLa-JRFL Env/CEM21 cell fusion, luciferase. inhibition, % at 12.3 µM. hit rate 1.1% among 360,000;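 active = mean replicate inhibition score of at least 50 and every replicate individually at or above 50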
NR2E3 ag-1: activates human photoreceptor nuclear receptor NR2E3 | Q9Y5X4 | GST-NR2E3/biotin-RetCOR TR-FRET, 1536-well | inhibition of corepressor binding, % at 4.78 µM | hit rate 0.12% among 320,000 | AID 2300;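 active = percent inhibition above the cutoff of mean plus 3 SD of all tested compounds, set per screening campaign, cut at about 20% in these data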
Target sequence (Q9Y5X4 whole entry, looked up): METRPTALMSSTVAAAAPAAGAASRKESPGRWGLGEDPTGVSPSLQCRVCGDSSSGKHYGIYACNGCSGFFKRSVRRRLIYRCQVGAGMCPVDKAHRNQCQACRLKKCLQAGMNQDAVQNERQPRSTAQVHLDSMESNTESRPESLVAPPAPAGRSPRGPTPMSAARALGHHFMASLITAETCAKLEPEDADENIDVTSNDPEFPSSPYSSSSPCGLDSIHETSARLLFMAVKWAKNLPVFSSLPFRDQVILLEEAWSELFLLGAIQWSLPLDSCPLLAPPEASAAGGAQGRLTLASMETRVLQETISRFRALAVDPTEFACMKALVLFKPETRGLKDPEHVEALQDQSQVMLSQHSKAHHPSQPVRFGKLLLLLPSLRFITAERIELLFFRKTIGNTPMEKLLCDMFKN
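Material: NR2E3–RetCOR corepressor complex / Incubation: Compound–protein incubation for 5 h at 4 °C / Dosing: compound at 4.8 µM, single dose / Detection: time-resolved FRET / Benchmarks: high control biotin, low control 0.6% DMSO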
V-ATPase pHluor: yeast V-ATPase proton transport regulation by pHLuorin | S. cerevisiae, pHLuorin cytosolic pH fluorescence | hit rate 0.37% among 350,000 | AID 504577 | response, % at 10 µM; in the data active = response mostly above about 7.3%, no sharp cut-off; inactive = mostly below about 5.4%; note: actives read high
GalR3 antagonist: blocks the human galanin receptor 3 | HEK293 GalR3-CNG cAMP membrane potential fluorescence; galR3 body fused to GalR1 C-terminus | AID 651719 | hit rate 0.44% among 360,000 | inhibition, % at 3 µM | O60755;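 active = inhibition above the screen-wide average plus 3 SD, cut at about 13% in these data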;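 note: forskolin and galanin both at EC90 stimulate the cells; cAMP rise reported by CNG channel membrane potential dye signal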
Target sequence (O60755 1-299 limits assumed): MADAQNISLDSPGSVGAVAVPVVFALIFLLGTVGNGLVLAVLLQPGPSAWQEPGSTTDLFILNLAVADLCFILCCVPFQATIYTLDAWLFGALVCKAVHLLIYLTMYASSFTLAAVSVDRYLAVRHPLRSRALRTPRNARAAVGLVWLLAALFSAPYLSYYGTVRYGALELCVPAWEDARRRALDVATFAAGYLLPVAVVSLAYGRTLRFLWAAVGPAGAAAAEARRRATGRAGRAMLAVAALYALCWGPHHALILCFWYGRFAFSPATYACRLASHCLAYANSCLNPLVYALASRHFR
NR2E3 ag-2: activates human NR2E3 receptor | inhibition of corepressor binding, % at 3.98 µM | CHO-S Gal4-NCOR/VP16-NR2E3 two-hybrid, luciferase | Q9Y5X4 | hit rate 0.35% among 360,000;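 active = inhibition above the mean of all tested compounds plus 3 SD, cut at about 70% in these data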;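 note: higher means lower luciferase signal from less NR2E3 corepressor binding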
FXN GAA850 act: frataxin GAA850 promoter activation; HEK293 lucGAA850 FXN promoter luciferase reporter, 24 h; percent of 10 µM SAHA response; activation, % at 6 µM; hit rate 0.56% among 360,000;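 active = activation above the average of all compounds screened plus 3 SD, cutoff fixed separately per campaign, cut at about 7.5% in these data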
GAA30 counter: GAA30 FXN promoter activation counter-screen; shares compounds with FXN GAA850 act; HEK293 lucGAA30 FXN promoter luciferase, 24 h; DMSO = 0%, 5 µM ipriflavone = 100%; activation, % at 6 µM; hit rate 66% among 1,900; AID 588350;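 active = mean activation above the mean of solvent-only control wells plus 3 SD, cut at about 22% in these data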;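 note: counterscreen of GAA850 promoter hits where activity marks nonselective or luminescence artifacts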
FXN GAA850 conf: confirmation of GAA850 frataxin (FXN) promoter activators; shares compounds with FXN GAA850 act; HEK293 lucGAA850 FXN promoter luciferase reporter, 24 h; 100% = activation by SAHA; activation, % at 6 µM; hit rate 86% among 1,900;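 active = mean activation above a set limit taken from the primary screen, cut at about 8% in these data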
Each line names hits and unclear results; the compound was inactive in the other large screens (follow-up assays come after a bar, where shown). Sampled rows, rich in hits. Any-hit rate of the full collection: about 2.2%.

CC(/C=C/c1ccco1)=N/NC(=O)Cc1cccs1	FXN GAA850 act 8.2 | GAA30 counter 37 | FXN GAA850 conf 18
O=C1C=CC(=O)c2c(O)c(N3CCN(CCOCCO)CC3)c(Br)c(O)c21	HIV Env fusion 61, FXN GAA850 act 14 (no result: NR2E3 ag-1) | GAA30 counter inactive | FXN GAA850 conf inactive
Cc1ccc(-c2nnnn2-c2ccc(C)cc2)cc1	none
CCCNC(=O)c1ccccc1NC(=O)c1ccccc1N(C)S(=O)(=O)c1ccc(C)cc1	FXN GAA850 act 8.1 (no result: HIV Env fusion, NR2E3 ag-1) | GAA30 counter inactive | FXN GAA850 conf 10.7
Cc1c(-c2nc(N)nc(Nc3ccccc3F)n2)oc2ccccc12	FXN GAA850 act 13.7 | GAA30 counter 112.5 | FXN GAA850 conf 47.7
CC(C)NC(=O)Nc1ccc2c(c1)C(=O)N([C@@H](C)CO)C[C@H](C)[C@@H](CN(C)C(=O)c1ccccc1)OCCCC[C@@H](C)O2	none (no result: NR2E3 ag-1, V-ATPase pHluor, GalR3 antagonist, NR2E3 ag-2, FXN GAA850 act)
CN(c1ccccc1)c1ccc(/C=C/[N+](=O)[O-])cc1	FXN GAA850 act 16 | GAA30 counter inactive | FXN GAA850 conf inactive
COc1ccc(OCC(O)CNC(=O)c2ccc(Br)cc2)cc1 (stereo not given)	none
C[C@@H]1CN([C@H](C)CO)C(=O)c2cc(-c3cccc(F)c3)cnc2O[C@H]1CN(C)CC1CCOCC1	none (no result: NR2E3 ag-1, V-ATPase pHluor, GalR3 antagonist, NR2E3 ag-2, FXN GAA850 act)
C[C@H]1c2cccc(O)c2C(O)=C2C(=O)[C@]3(O)C(O)=C(C(N)=O)C(=O)[C@@H](N(C)C)C3[C@@H](O)C21 (stereo not given in full)	FXN GAA850 act 16.0 | GAA30 counter inactive | FXN GAA850 conf inactive
CN(C)c1ccc(Cc2cc3c(O)ccc(O)c3cc(Cc3ccc(N(C)C)cc3)c2=O)cc1	FXN GAA850 act 14 (no result: NR2E3 ag-1) | GAA30 counter inactive | FXN GAA850 conf 23
Cc1noc(C)c1NC(=O)Nc1ccc2c(c1)C(=O)N([C@H](C)CO)C[C@H](C)[C@H](CN(C)S(=O)(=O)c1ccc(F)cc1)O2	none (no result: NR2E3 ag-1, V-ATPase pHluor, GalR3 antagonist, NR2E3 ag-2, FXN GAA850 act)
CCOc1ccccc1N1CC(C(=O)Nc2cc(S(=O)(=O)N3CCOCC3)ccc2OC(C)C)CC1=O (stereo not given)	FXN GAA850 act 10 (no result: HIV Env fusion, NR2E3 ag-1) | GAA30 counter inactive | FXN GAA850 conf inactive
C[C@H]1CN([C@@H](C)CO)C(=O)c2cccc(NC(=O)C3CCOCC3)c2O[C@H]1CN(C)CC1CC1	none (no result: NR2E3 ag-1, V-ATPase pHluor, GalR3 antagonist, NR2E3 ag-2, FXN GAA850 act)
Cc1cc(Cl)c2oc(C(=O)N3CCN(C(=O)c4ccco4)CC3)c(C)c2c1	FXN GAA850 act 9.8 | GAA30 counter 114.3 | FXN GAA850 conf 39.6
Cc1c(Cl)cccc1N=Cc1ccc([N+](=O)[O-])s1	V-ATPase pHluor 20, FXN GAA850 act 9.2 | GAA30 counter inactive | FXN GAA850 conf inactive
CC1(Cc2ccc(C(F)(F)F)o2)C(=O)Nc2cc(-c3ccc(F)cc3F)ccc21 (stereo not given)	HIV Env fusion 62, FXN GAA850 act 9.2 (no result: NR2E3 ag-1, V-ATPase pHluor) | GAA30 counter inactive | FXN GAA850 conf 13
Cc1ccc(O)c(N/C=C/C(=O)c2ccc(F)cc2)c1	FXN GAA850 act 10.7 | GAA30 counter inactive | FXN GAA850 conf 25.4
C[C@@H]1CCCCO[C@H](CN(C)C(=O)Nc2ccc(C(F)(F)F)cc2)[C@@H](C)CN([C@H](C)CO)C(=O)c2cc(NC(=O)Nc3ccc(C(F)(F)F)cc3)ccc2O1	none (no result: NR2E3 ag-1, V-ATPase pHluor, GalR3 antagonist, NR2E3 ag-2, FXN GAA850 act)
COCC(C)n1c(C)cc(C(=O)COC(=O)c2n[nH]c3ccccc23)c1C (stereo not given)	none (no result: HIV Env fusion)
CC(=O)Nc1ccc(S(=O)(=O)Nc2cccc3cccnc23)cc1	none
C[C@H]1CN([C@@H](C)CO)C(=O)c2cc(NC(=O)CCCN(C)C)ccc2O[C@H]1CN(C)C(=O)Nc1ccc2c(c1)OCO2	none (no result: NR2E3 ag-1, V-ATPase pHluor, GalR3 antagonist, NR2E3 ag-2, FXN GAA850 act)
C[C@@H]1CN([C@H](C)CO)C(=O)c2cccc(NC(=O)Nc3ccc(F)cc3)c2O[C@H]1CN(C)C(=O)Nc1ccc2c(c1)OCO2	none (no result: NR2E3 ag-1, V-ATPase pHluor, GalR3 antagonist, NR2E3 ag-2, FXN GAA850 act)
COc1cccc(CNC(=O)C[C@H]2C=C[C@H](NC(=O)C3CCOCC3)[C@@H](CO)O2)c1	none (no result: NR2E3 ag-1, V-ATPase pHluor, GalR3 antagonist, NR2E3 ag-2, FXN GAA850 act)
Brc1ccc2c(c1)-c1ccccc1C1=NCCN12	FXN GAA850 act 24 (no result: NR2E3 ag-1) | GAA30 counter inactive | FXN GAA850 conf 130
COc1ccc2cc3cc(C(=O)N4CCCCCC4)oc3nc2c1	none (no result: HIV Env fusion, GalR3 antagonist)
Cn1nc(NC(=O)C(F)(F)F)c2ncc(-c3ccc(Cl)cc3)nc21	none
CC(/C=C/c1ccco1)=N/NC(=O)OC(C)(C)C	FXN GAA850 act 8.8 | GAA30 counter 68 | FXN GAA850 conf 27
CC1CCN(S(=O)(=O)c2ccc3c(c2)C(=NO)c2cc(S(=O)(=O)N4CCC(C)CC4)ccc2-3)CC1	FXN GAA850 act 11 (no result: HIV Env fusion, V-ATPase pHluor) | GAA30 counter inactive | FXN GAA850 conf 30
CN1CCCN(C(=O)c2cc3c(s2)CCCC3)CC1	none
O=C(Nc1ccccc1O)c1ccc(NS(=O)(=O)c2cccc3cccnc23)cc1	FXN GAA850 act 20 | GAA30 counter 56 | FXN GAA850 conf 73
COc1cccc(CN2C[C@@H](C)[C@H](OC)CN(C)C(=O)c3ccc(NS(=O)(=O)c4cn(C)cn4)cc3OC[C@H]2C)c1	none (no result: NR2E3 ag-1, V-ATPase pHluor, GalR3 antagonist, NR2E3 ag-2, FXN GAA850 act)
O=C(C[C@H]1CC[C@@H]2[C@H](COC[C@H](O)CN2C(=O)c2ccc3c(c2)OCO3)O1)NC1CCCC1	none (no result: NR2E3 ag-1, V-ATPase pHluor, GalR3 antagonist, NR2E3 ag-2, FXN GAA850 act)
Cc1ccc(S(=O)(=O)N(C)C[C@H]2Oc3c(NC(=O)c4cnccn4)cccc3C(=O)N([C@H](C)CO)C[C@H]2C)cc1	none (no result: NR2E3 ag-1, V-ATPase pHluor, GalR3 antagonist, NR2E3 ag-2, FXN GAA850 act)
C=CCn1c(N)c(C(=O)NCCC2=CCCCC2)sc1=S	FXN GAA850 act 7.6 (no result: HIV Env fusion) | GAA30 counter 92 | FXN GAA850 conf 35
Cn1c(CCN2CCCCC2)nc2cc([N+](=O)[O-])ccc21	FXN GAA850 act 7.7 (no result: HIV Env fusion) | GAA30 counter inactive | FXN GAA850 conf 17
CC1(C)CC2CC(C)(CN2C(=O)CN2C(=O)c3ccccc3C2=O)C1 (stereo not given)	HIV Env fusion inconclusive
O=C(C[C@H]1C=C[C@@H](NC(=O)C2CC2)[C@H](CO)O1)NCc1ccccc1Cl	none (no result: NR2E3 ag-1, V-ATPase pHluor, GalR3 antagonist, NR2E3 ag-2, FXN GAA850 act)
Cc1cc[n+](C(C)C(=O)c2ccc(-c3ccccc3)cc2)cc1 (stereo not given)	none
Cc1ccc(S(=O)(=O)N[C@H]2CC[C@H](CCNC(=O)c3ccccc3F)O[C@@H]2CO)cc1	none (no result: NR2E3 ag-1, V-ATPase pHluor, GalR3 antagonist, NR2E3 ag-2, FXN GAA850 act)
O=C1c2cccc3c(N4CCCCC4)ccc(c23)C(=O)N1CCO	FXN GAA850 act 8.3 | GAA30 counter 88 | FXN GAA850 conf 33
COc1ccc(-c2cn3ccccc3n2)cc1OC	FXN GAA850 act 7.9 | GAA30 counter 146 | FXN GAA850 conf 44
Cc1ccc(NC(=O)Cc2ccc(Cl)c(Cl)c2)cc1S(=O)(=O)N(C)C	none
OC1CCCN(c2c3c(nc4cc(-c5cccc(F)c5)nn24)CCCC3)C1 (stereo not given)	FXN GAA850 act 14 | GAA30 counter 92 | FXN GAA850 conf 32
Cc1ccc(-c2nnn(CC(=O)N(CC3CCCO3)C(C(=O)NC3CCCCC3)c3ccc(F)cc3)n2)o1 (stereo not given)	HIV Env fusion 116.3, FXN GAA850 act 8.3 | GAA30 counter 22.5 | FXN GAA850 conf 8.4
C[C@@H]1CN([C@H](C)CO)C(=O)Cc2cc(NC(=O)C3CC3)ccc2O[C@H]1CN(C)S(=O)(=O)c1ccc(F)cc1	none (no result: NR2E3 ag-1, V-ATPase pHluor, GalR3 antagonist, NR2E3 ag-2, FXN GAA850 act)
COC(=O)[C@@]1(C)[C@H]2C(=O)N(Cc3ccccc3)C(=O)[C@H]2[C@H]2CN=C(SCc3ccc(Cl)cc3)N21	HIV Env fusion 79, FXN GAA850 act 15 (no result: NR2E3 ag-1) | GAA30 counter 30 | FXN GAA850 conf 11
COc1ccc(/C=C(/C(=O)c2cccs2)N2C=CC=CC2=C(C#N)C#N)cc1	FXN GAA850 act 14 (no result: NR2E3 ag-1) | GAA30 counter inactive | FXN GAA850 conf 22
C[C@@H]1CN([C@@H](C)CO)C(=O)c2cc(-c3ccc(C#N)cc3)cnc2O[C@@H]1CN(C)C(=O)c1ccccc1	none (no result: NR2E3 ag-1, V-ATPase pHluor, GalR3 antagonist, NR2E3 ag-2, FXN GAA850 act)
